Measurements from ChEMBL document CHEMBL4689842, “EUbOPEN Chemogenomics Library wave 1” (2021).

Key:
HEK-293T = experiment: Multiplex assay against HEK293T; type: toxicity, cell-based; settings: human;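 on Population Tubulin-Different-Phenotype (%): share of the cells with healthy nuclei that show this phenotype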
Procedure, shortened: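 Tubulin, mitochondrial-mass and membrane-permeability phenotypes are per cents of healthy-nucleus cells. Cells were gated by CellPathfinder machine learning into Hoechst high-intensity objects or normal cells, normal cells into healthy, pyknosed or fragmented nuclei, and pyknosed cells into mitotic or apoptotic. Before that, live cells stained at seeding with Hoechst33342, BioTracker Green Microtubule Cytoskeleton Dye, MitoTracker Red and Annexin V Alexa Fluor 680 were imaged on a CQ1 microscope at 37°C and 5% CO2 after compound addition.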

Fibroblast = experiment: Incucyte cell viability with human fibroblast; type: toxicity, cell-based; settings: 10 µM, compound concentration 10 uM; further: filed as whole numbers so only -1 and 0 and 1 occur
[1] = 12 h, 1 µM, compound concentration 1 uM, replicate 1
[2] = 12 h, 1 µM, compound concentration 1 uM, replicate 2
[3] = 12 h, 10 µM, compound concentration 10 uM, replicate 1
[4] = 12 h, 10 µM, compound concentration 10 uM, replicate 2
[5] = 24 h, 1 µM, compound concentration 1 uM, replicate 1
[6] = 24 h, 1 µM, compound concentration 1 uM, replicate 2
[7] = 24 h, 10 µM, compound concentration 10 uM, replicate 1
[8] = 24 h, 10 µM, compound concentration 10 uM, replicate 2
[9] = 0 h, replicate number 1, timepoint 0 hours
[10] = 12 h, replicate number 1, timepoint 12 hours
[11] = 18 h, replicate number 1, timepoint 18 hours
[12] = 24 h, replicate number 1, timepoint 24 hours
[13] = 48 h, 1 µM, compound concentration 1 uM, replicate 1
[14] = 48 h, 1 µM, compound concentration 1 uM, replicate 2
[15] = 48 h, 10 µM, compound concentration 10 uM, replicate 1
[16] = 48 h, 10 µM, compound concentration 10 uM, replicate 2

## CNC(=O)c1cc(Oc2ccc(NC(=O)Nc3cc(C(C)(C)C)nn3-c3ccc4ncccc4c3)c(F)c2)ccn1 [REBASTINIB]
HEK-293T; [1]
  Population Apoptotic (%): 22%
  Population Fragmented Nuclei (%): 22%
  Population Healthy Nuclei (%): 66%
  Population Hoechst High Intensity Objects (%): 15%
  Population Membrane Permeable-Phenotype (%): 11%
  Population Mitochondria Different-Phenotype (%): 4%
  Population Mitotic Cells (%): 77%
  Population Normal (%): 84%
  Population Pyknosed Nuclei (%): 10%
  Population Tubulin-Different-Phenotype (%): 3%
  Total Cell Count: 638
HEK-293T; [2]
  Population Apoptotic (%): 11%
  Population Fragmented Nuclei (%): 11%
  Population Healthy Nuclei (%): 85%
  Population Hoechst High Intensity Objects (%): 4%
  Population Membrane Permeable-Phenotype (%): 7%
  Population Mitochondria Different-Phenotype (%): 3%
  Population Mitotic Cells (%): 88%
  Population Normal (%): 95%
  Population Pyknosed Nuclei (%): 3%
  Population Tubulin-Different-Phenotype (%): 6%
  Total Cell Count: 1893
HEK-293T; [3]
  Population Apoptotic (%): 29%
  Population Fragmented Nuclei (%): 11%
  Population Healthy Nuclei (%): 41%
  Population Hoechst High Intensity Objects (%): 16%
  Population Membrane Permeable-Phenotype (%): 13%
  Population Mitochondria Different-Phenotype (%): 34%
  Population Mitotic Cells (%): 70%
  Population Normal (%): 83%
  Population Pyknosed Nuclei (%): 46%
  Population Tubulin-Different-Phenotype (%): 88%
  Total Cell Count: 515
HEK-293T; [4]
  Population Apoptotic (%): 35%
  Population Fragmented Nuclei (%): 3%
  Population Healthy Nuclei (%): 78%
  Population Hoechst High Intensity Objects (%): 6%
  Population Membrane Permeable-Phenotype (%): 9%
  Population Mitochondria Different-Phenotype (%): 55%
  Population Mitotic Cells (%): 64%
  Population Normal (%): 93%
  Population Pyknosed Nuclei (%): 18%
  Population Tubulin-Different-Phenotype (%): 97%
  Total Cell Count: 672
HEK-293T; [5]
  Population Apoptotic (%): 13%
  Population Fragmented Nuclei (%): 19%
  Population Healthy Nuclei (%): 74%
  Population Hoechst High Intensity Objects (%): 12%
  Population Membrane Permeable-Phenotype (%): 23%
  Population Mitochondria Different-Phenotype (%): 2%
  Population Mitotic Cells (%): 86%
  Population Normal (%): 87%
  Population Pyknosed Nuclei (%): 5%
  Population Tubulin-Different-Phenotype (%): 3%
  Total Cell Count: 727
HEK-293T; [6]
  Population Apoptotic (%): 3%
  Population Fragmented Nuclei (%): 28%
  Population Healthy Nuclei (%): 69%
  Population Hoechst High Intensity Objects (%): 8%
  Population Membrane Permeable-Phenotype (%): 9%
  Population Mitochondria Different-Phenotype (%): 0%
  Population Mitotic Cells (%): 96%
  Population Normal (%): 91%
  Population Pyknosed Nuclei (%): 1%
  Population Tubulin-Different-Phenotype (%): 7%
  Total Cell Count: 2966
HEK-293T; [7]
  Population Apoptotic (%): 46%
  Population Fragmented Nuclei (%): 14%
  Population Healthy Nuclei (%): 44%
  Population Hoechst High Intensity Objects (%): 15%
  Population Membrane Permeable-Phenotype (%): 8%
  Population Mitochondria Different-Phenotype (%): 58%
  Population Mitotic Cells (%): 53%
  Population Normal (%): 84%
  Population Pyknosed Nuclei (%): 40%
  Population Tubulin-Different-Phenotype (%): 92%
  Total Cell Count: 485
HEK-293T; [8]
  Population Apoptotic (%): 43%
  Population Fragmented Nuclei (%): 3%
  Population Healthy Nuclei (%): 81%
  Population Hoechst High Intensity Objects (%): 5%
  Population Membrane Permeable-Phenotype (%): 7%
  Population Mitochondria Different-Phenotype (%): 63%
  Population Mitotic Cells (%): 56%
  Population Normal (%): 94%
  Population Pyknosed Nuclei (%): 15%
  Population Tubulin-Different-Phenotype (%): 98%
  Total Cell Count: 674
Fibroblast; [9]
  Growth Rate: 0
Fibroblast; 6 h, replicate number 2, timepoint 6 hours
  Growth Rate: 1
Fibroblast; [10]
  Growth Rate: 0
Fibroblast; [11]
  Growth Rate: 0
Fibroblast; [12]
  Growth Rate: 0

## CCCn1c(=O)c2[nH]c(C34CC5CC(CC3C5)C4)nc2n(CCC)c1=O [ROLOFYLLINE]
HEK-293T; [1]
  Population Apoptotic (%): 63%
  Population Fragmented Nuclei (%): 14%
  Population Healthy Nuclei (%): 30%
  Population Hoechst High Intensity Objects (%): 15%
  Population Membrane Permeable-Phenotype (%): 3%
  Population Mitochondria Different-Phenotype (%): 84%
  Population Mitotic Cells (%): 36%
  Population Normal (%): 84%
  Population Pyknosed Nuclei (%): 55%
  Population Tubulin-Different-Phenotype (%): 70%
  Total Cell Count: 200
HEK-293T; [2]
  Population Apoptotic (%): 12%
  Population Fragmented Nuclei (%): 6%
  Population Healthy Nuclei (%): 43%
  Population Hoechst High Intensity Objects (%): 4%
  Population Membrane Permeable-Phenotype (%): 10%
  Population Mitochondria Different-Phenotype (%): 18%
  Population Mitotic Cells (%): 87%
  Population Normal (%): 95%
  Population Pyknosed Nuclei (%): 50%
  Population Tubulin-Different-Phenotype (%): 15%
  Total Cell Count: 185
HEK-293T; [3]
  Population Apoptotic (%): 78%
  Population Fragmented Nuclei (%): 12%
  Population Healthy Nuclei (%): 28%
  Population Hoechst High Intensity Objects (%): 15%
  Population Membrane Permeable-Phenotype (%): 1%
  Population Mitochondria Different-Phenotype (%): 96%
  Population Mitotic Cells (%): 21%
  Population Normal (%): 84%
  Population Pyknosed Nuclei (%): 59%
  Population Tubulin-Different-Phenotype (%): 80%
  Total Cell Count: 256
HEK-293T; [4]
  Population Apoptotic (%): 41%
  Population Fragmented Nuclei (%): 5%
  Population Healthy Nuclei (%): 24%
  Population Hoechst High Intensity Objects (%): 9%
  Population Membrane Permeable-Phenotype (%): 12%
  Population Mitochondria Different-Phenotype (%): 84%
  Population Mitotic Cells (%): 58%
  Population Normal (%): 90%
  Population Pyknosed Nuclei (%): 69%
  Population Tubulin-Different-Phenotype (%): 87%
  Total Cell Count: 143
HEK-293T; [5]
  Population Apoptotic (%): 50%
  Population Fragmented Nuclei (%): 14%
  Population Healthy Nuclei (%): 32%
  Population Hoechst High Intensity Objects (%): 22%
  Population Membrane Permeable-Phenotype (%): 1%
  Population Mitochondria Different-Phenotype (%): 77%
  Population Mitotic Cells (%): 49%
  Population Normal (%): 77%
  Population Pyknosed Nuclei (%): 53%
  Population Tubulin-Different-Phenotype (%): 83%
  Total Cell Count: 212
HEK-293T; [6]
  Population Apoptotic (%): 15%
  Population Fragmented Nuclei (%): 4%
  Population Healthy Nuclei (%): 59%
  Population Hoechst High Intensity Objects (%): 3%
  Population Membrane Permeable-Phenotype (%): 11%
  Population Mitochondria Different-Phenotype (%): 17%
  Population Mitotic Cells (%): 85%
  Population Normal (%): 96%
  Population Pyknosed Nuclei (%): 36%
  Population Tubulin-Different-Phenotype (%): 38%
  Total Cell Count: 228
HEK-293T; [7]
  Population Apoptotic (%): 77%
  Population Fragmented Nuclei (%): 13%
  Population Healthy Nuclei (%): 31%
  Population Hoechst High Intensity Objects (%): 14%
  Population Membrane Permeable-Phenotype (%): 2%
  Population Mitochondria Different-Phenotype (%): 97%
  Population Mitotic Cells (%): 22%
  Population Normal (%): 85%
  Population Pyknosed Nuclei (%): 54%
  Population Tubulin-Different-Phenotype (%): 71%
  Total Cell Count: 255
HEK-293T; [8]
  Population Apoptotic (%): 40%
  Population Fragmented Nuclei (%): 7%
  Population Healthy Nuclei (%): 38%
  Population Hoechst High Intensity Objects (%): 7%
  Population Membrane Permeable-Phenotype (%): 22%
  Population Mitochondria Different-Phenotype (%): 75%
  Population Mitotic Cells (%): 60%
  Population Normal (%): 92%
  Population Pyknosed Nuclei (%): 53%
  Population Tubulin-Different-Phenotype (%): 87%
  Total Cell Count: 150
HEK-293T; [13]
  Population Apoptotic (%): 50%
  Population Fragmented Nuclei (%): 20%
  Population Healthy Nuclei (%): 27%
  Population Hoechst High Intensity Objects (%): 23%
  Population Membrane Permeable-Phenotype (%): 4%
  Population Mitochondria Different-Phenotype (%): 61%
  Population Mitotic Cells (%): 49%
  Population Normal (%): 76%
  Population Pyknosed Nuclei (%): 52%
  Population Tubulin-Different-Phenotype (%): 70%
  Total Cell Count: 227
HEK-293T; [14]
  Population Apoptotic (%): 8%
  Population Fragmented Nuclei (%): 6%
  Population Healthy Nuclei (%): 78%
  Population Hoechst High Intensity Objects (%): 4%
  Population Membrane Permeable-Phenotype (%): 14%
  Population Mitochondria Different-Phenotype (%): 7%
  Population Mitotic Cells (%): 91%
  Population Normal (%): 95%
  Population Pyknosed Nuclei (%): 15%
  Population Tubulin-Different-Phenotype (%): 30%
  Total Cell Count: 417
HEK-293T; [15]
  Population Apoptotic (%): 64%
  Population Fragmented Nuclei (%): 18%
  Population Healthy Nuclei (%): 31%
  Population Hoechst High Intensity Objects (%): 12%
  Population Membrane Permeable-Phenotype (%): 4%
  Population Mitochondria Different-Phenotype (%): 98%
  Population Mitotic Cells (%): 35%
  Population Normal (%): 87%
  Population Pyknosed Nuclei (%): 50%
  Population Tubulin-Different-Phenotype (%): 87%
  Total Cell Count: 257
HEK-293T; [16]
  Population Apoptotic (%): 67%
  Population Fragmented Nuclei (%): 11%
  Population Healthy Nuclei (%): 55%
  Population Hoechst High Intensity Objects (%): 7%
  Population Membrane Permeable-Phenotype (%): 16%
  Population Mitochondria Different-Phenotype (%): 62%
  Population Mitotic Cells (%): 32%
  Population Normal (%): 92%
  Population Pyknosed Nuclei (%): 32%
  Population Tubulin-Different-Phenotype (%): 86%
  Total Cell Count: 185
Fibroblast; [9]
  Growth Rate: 0
Fibroblast; 6 h, replicate number 1, timepoint 6 hours
  Growth Rate: 0
Fibroblast; [10]
  Growth Rate: 0
Fibroblast; [11]
  Growth Rate: 0
Fibroblast; [12]
  Growth Rate: 0
